{"source": "paper PMC10472104", "about": "(Clinical Cancer Research, 2023)", "assay_type_in_all_cases": "cell-based, human", "key": {"[1]": {"system": "γH2AX in TC32 cells", "assay": "γH2AX expression by Western blotting", "conditions": "TC32, 24 hours", "how_it_was_run": "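Cells grown to 70–80% confluency in six-well plates, settled overnight, serum-starved 24 h, then given DMSO or increasing concentrations of test compound for 24 h. Lysates were transferred to nitrocellulose and blocked. Blots were probed overnight at 4°C with rabbit anti-phospho-H2AX (Ser139) and anti-total H2AX, then 1 h at room temperature with IRDye800CW anti-rabbit, and scanned on an Odyssey imager.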"}, "[2]": {"system": "γH2AX foci in CHLA10 cells", "assay": "γH2AX foci by immunofluorescence and confocal microscopy", "conditions": "CHLA10, increasing doses, 24 hours", "how_it_was_run": "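Cells were fixed in 4% paraformaldehyde 30 min at room temperature and permeabilized with 0.5% Triton-X. They were probed overnight at 4°C with rabbit anti-phospho-H2AX (Ser139), then Alexa Fluor 488 anti-rabbit, and DAPI-mounted. Foci were counted from confocal images.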"}, "[3]": {"system": "γH2AX in CHLA10 cells", "assay": "γH2AX expression by Western blotting", "conditions": "CHLA10, 24 hours"}, "[4]": {"system": "TC32 and CHLA10 spheroids", "assay": "3D spheroid assays, comparison across both models", "conditions": "4 days"}, "[5]": {"system": "TC32 cells", "assay": "Cell-cycle analysis", "conditions": "TC32 (Fig. 3A)"}, "[6]": {"system": "CHLA10 cells", "assay": "Cell-cycle analysis", "conditions": "CHLA10 (Fig. 3B)"}}, "note": "“Also recorded” adds a separate entry of the source.", "data": [{"smiles": "O=C(c1cc(Cc2n[nH]c(=O)c3ccccc23)ccc1F)N1CCN(C(=O)C2CC2)CC1", "note": "[olaparib]", "values": [{"measurement": "γH2AX expression with increasing doses", "setting": "[1]", "result": "induced γH2AX expression in a dose-dependent manner"}, {"measurement": "γH2AX foci formation", "setting": "[2]", "result": "dose-dependent γH2AX foci formation"}, {"measurement": "γH2AX expression with increasing doses", "setting": "[3]", "result": "induced γH2AX expression in a dose-dependent manner"}]}, {"smiles": "Cn1ncnc1[C@H]1c2n[nH]c(=O)c3cc(F)cc(c23)N[C@@H]1c1ccc(F)cc1", "note": "[talazoparib]", "values": [{"measurement": "spheroid activity compared with kt-3283", "setting": "[4]", "result": "equivalent activity; also recorded: equivalent efficacy"}]}, {"smiles": "O=C(CCCCCCC(=O)Nc1ccccc1)NO", "note": "[vorinostat]", "values": [{"measurement": "cell-cycle arrest induced", "setting": "[5]", "result": "G0/G1 cell-cycle arrest"}, {"measurement": "γH2AX expression with increasing doses", "setting": "[1]", "result": "induced γH2AX expression in a dose-dependent manner"}, {"measurement": "cell-cycle arrest induced", "setting": "[6]", "result": "G0/G1 cell-cycle arrest"}, {"measurement": "γH2AX foci formation", "setting": "[2]", "result": "milder DNA damage foci formation"}, {"measurement": "γH2AX expression with increasing doses", "setting": "[3]", "result": "induced γH2AX expression in a dose-dependent manner"}]}]}
